Reference: ChEMBL document CHEMBL1133996, “The synthesis of pseudomycin C' via a novel acid promoted side-chain deacylation of pseudomycin A” (2001)
Values after ≈ are worked out from the molar mass of the structure shown.

Experiments:
Format in all cases: functional
[1] = test system: Candida albicans; experiment: Minimum inhibitory concentration tested in vitro against Candida albicans
How it was run: (§1)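 Robotic broth microdilution: DMSO stocks diluted in broth to a starting 20 µg/mL, serial 2-fold dilutions. Yeasts grown on Sabouraud dextrose agar, 35°C, 24 h, suspended in saline and adjusted to 1 × 10^5 conidia/mL in Sabouraud dextrose broth (hemacytometer count).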

[2] = test system: Aspergillus fumigatus; experiment: Minimum inhibitory concentration tested in vitro against Aspergillus fumigatus
How it was run: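 A. fumigatus broth microdilution: spores teased from mycelia grown on potato dextrose agar into 0.1% Tween 80/saline, adjusted to 1 × 10^5 spores/mL in Sabouraud broth. Compounds from DMSO, starting at 20 µg/mL, serial 2-fold dilutions.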

[3] = test system: Cryptococcus neoformans; experiment: Minimum inhibitory concentration tested in vitro against Cryptococcus neoformans; how it was run: as §1
[4] = test system: Mus musculus; experiment: Effective dose administered intraperitoneally against Candida albicans infected mice; conditions: ip
How it was run: (§2)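 C. albicans systemic infection in mice: 2 × 10^6 blastoconidia iv (0.1 mL, lateral tail vein). Dosed ip (0.2 mL) at 0, 4, 24 and 48 h post-infection at 20, 10 and 5.0 mg/kg, six mice per level, in 4.0% hydroxypropyl β cyclodextrin/sodium acetate pH 7.0/1.75% dextrose; vehicle-dosed infected controls (10). Morbidity/mortality followed 7 days; ED50 by Reed–Muench.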

[5] = test system: Histoplasma capsulatum; experiment: Minimum inhibitory concentration tested in vitro against Histoplasma capsulatum
How it was run: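 Robotic broth microdilution. Compounds dissolved in 100% DMSO, diluted in broth to start at 20 µg/mL in the first wells after inoculum, then serial 2-fold dilutions. Conidia suspended in saline and adjusted to 1 × 10^5 conidia/mL in Sabouraud dextrose broth. Incubated 48 h at 35 °C in ambient air. MIC = lowest concentration inhibiting 90–100% of visible growth vs untreated controls.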

[6] = test system: Candida parapsilosis; experiment: Minimum inhibitory concentration tested in vitro against Candida parapsilosis; how it was run: as §1
[7] = test system: Mus musculus; experiment: Effective dose against Candida albicans tested in infected mice on intraperitoneal administration; conditions: ip; how it was run: as §2
[8] = Candida albicans, read-out: MIC
[9] = Aspergillus fumigatus, read-out: MIC
[10] = Cryptococcus neoformans, read-out: MIC
[11] = Histoplasma capsulatum, read-out: MIC
[12] = Lodderomyces parapsilosis, read-out: MIC

SMILES: C/C=C1/NC(=O)[C@H]([C@H](C)O)NC(=O)[C@H](CCN)NC(=O)[C@H](CCCCN)NC(=O)[C@H](CC(=O)O)NC(=O)[C@@H](CCN)NC(=O)[C@@H](NC(=O)CC(O)CCCCCCCCC)COC(=O)[C@H]([C@H](O)CCl)NC(=O)[C@H]([C@H](O)C(=O)O)NC1=O (stereo not given in full)
- MIC [1, 8]: 10 µg/mL (≈ 8.48 µM)
- MIC [2, 9]: > 20 µg/mL
- MIC [3, 10]: 1.25 µg/mL (≈ 1.06 µM)

SMILES: C/C=C1/NC(=O)[C@H]([C@H](C)O)NC(=O)[C@H](CCN)NC(=O)[C@H](CCCCN)NC(=O)[C@H](CC(=O)O)NC(=O)[C@@H](CCN)NC(=O)[C@@H](NC(=O)CC(O)CCCCCCCCCCCCC)COC(=O)[C@H]([C@H](O)CCl)NC(=O)[C@H]([C@H](O)C(=O)O)NC1=O (stereo in doubt; form 2)
- ED50 [4]: 2.5 mg/kg
- MIC [1]: 0.156 µg/mL (≈ 0.126 µM)
- MIC [2]: 0.625 µg/mL (≈ 0.506 µM)
- MIC [3]: 0.005 µg/mL (≈ 0.00405 µM)

SMILES: C/C=C1/NC(=O)[C@H]([C@H](C)O)NC(=O)[C@H](CCN)NC(=O)[C@H](CCCCN)NC(=O)[C@H](CC(=O)O)NC(=O)[C@@H](CCN)NC(=O)[C@@H](NC(=O)C[C@@H](O)CCCCCCCCCCCCC)COC(=O)[C@H]([C@H](O)CCl)NC(=O)[C@H]([C@H](O)C(=O)O)NC1=O
- MIC [1, 8]: 5 µg/mL (≈ 4.05 µM)
- MIC [2, 9]: 20 µg/mL (≈ 16.2 µM)
- MIC [5, 11]: 5 µg/mL (≈ 4.05 µM)
- MIC [3, 10]: 5 µg/mL (≈ 4.05 µM)
- MIC [6, 12]: 5 µg/mL (≈ 4.05 µM)

SMILES: C/C=C1/NC(=O)[C@H]([C@H](C)O)NC(=O)[C@H](CCN)NC(=O)[C@H](CCCCN)NC(=O)[C@H](CC(=O)O)NC(=O)[C@@H](CCN)NC(=O)[C@@H](NC(=O)CC(O)CCCCCCCCCCC)COC(=O)[C@H]([C@H](O)CCl)NC(=O)[C@H]([C@H](O)C(=O)O)NC1=O (stereo not given in full)
- ED50 [4]: 3.5 mg/kg
- MIC [1, 8]: 0.156 µg/mL (≈ 0.129 µM)
- MIC [2, 9]: 10 µg/mL (≈ 8.28 µM)
- MIC [3, 10]: 0.02 µg/mL (≈ 0.0166 µM)

SMILES: C/C=C1/NC(=O)[C@H]([C@H](C)O)NC(=O)[C@H](CCN)NC(=O)[C@H](CCCCN)NC(=O)[C@H](CC(=O)O)NC(=O)[C@@H](CCN)NC(=O)[C@@H](NC(=O)C[C@H](O)CCCCCCCCCCCCC)COC(=O)[C@H]([C@H](O)CCl)NC(=O)[C@H]([C@H](O)C(=O)O)NC1=O (stereo in doubt; form 2)
- MIC [1]: 0.039 µg/mL (≈ 0.0316 µM)
- MIC [2]: 0.625 µg/mL (≈ 0.506 µM)
- MIC [5]: 0.156 µg/mL (≈ 0.126 µM)
- MIC [6]: 0.02 µg/mL (≈ 0.0162 µM)

SMILES: C/C=C1/NC(=O)[C@H]([C@H](C)O)NC(=O)[C@H](CCN)NC(=O)[C@H](CCCCN)NC(=O)[C@H](CC(=O)O)NC(=O)[C@@H](CCN)NC(=O)[C@@H](NC(=O)CCCCCCCCCCCCCCC)COC(=O)[C@H]([C@H](O)CCl)NC(=O)[C@H]([C@H](O)C(=O)O)NC1=O
- MIC [1, 8]: 10 µg/mL (≈ 8.2 µM)
- MIC [5, 11]: 10 µg/mL (≈ 8.2 µM)
- MIC [3, 10]: 1.25 µg/mL (≈ 1.02 µM)
- MIC [6, 12]: 10 µg/mL (≈ 8.2 µM)

SMILES: C/C=C1/NC(=O)[C@H]([C@H](C)O)NC(=O)[C@H](CCN)NC(=O)[C@H](CCCCN)NC(=O)[C@H](CC(=O)O)NC(=O)[C@@H](CCN)NC(=O)[C@@H](NC(=O)CC(O)C(O)CCCCCCCCCCCC)COC(=O)[C@H]([C@H](O)CCl)NC(=O)[C@H]([C@H](O)C(=O)O)NC1=O (stereo not given in full)
- ED50 [4]: > 5 mg/kg
- MIC [1, 8]: 0.078 µg/mL (≈ 0.0623 µM)
- MIC [2, 9]: 1.25 µg/mL (≈ 0.999 µM)
- MIC [3, 10]: 0.02 µg/mL (≈ 0.016 µM)

SMILES: C/C=C1/NC(=O)[C@H]([C@H](C)O)NC(=O)[C@H](CCN)NC(=O)[C@H](CCCCN)NC(=O)[C@H](CC(=O)O)NC(=O)[C@@H](CCN)NC(=O)[C@@H](NC(=O)CC(O)CCCCCCCCCCCCC)COC(=O)[C@H]([C@H](O)CCl)NC(=O)[C@H]([C@H](O)C(=O)O)NC1=O (stereo in doubt; form 1)
- MIC [1, 8]: 0.156 µg/mL (≈ 0.126 µM)
- MIC [2, 9]: 1.25 µg/mL (≈ 1.01 µM)
- MIC [5, 11]: 0.312 µg/mL (≈ 0.252 µM)
- MIC [3, 10]: < 0.01 µg/mL
- MIC [6, 12]: 0.156 µg/mL (≈ 0.126 µM)

SMILES: C/C=C1/NC(=O)[C@H]([C@H](C)O)NC(=O)[C@H](CCN)NC(=O)[C@H](CCCCN)NC(=O)[C@H](CC(=O)O)NC(=O)[C@@H](CCN)NC(=O)[C@@H](NC(=O)C[C@H](O)CCCCCCCCCCCCC)COC(=O)[C@H]([C@H](O)CCl)NC(=O)[C@H]([C@H](O)C(=O)O)NC1=O (stereo in doubt; form 1)
- MIC [1, 8]: 0.039 µg/mL (≈ 0.0316 µM)
- MIC [2]: 0.312 µg/mL (≈ 0.252 µM)
- MIC [5, 11]: 0.156 µg/mL (≈ 0.126 µM)
- MIC [3, 10]: < 0.01 µg/mL
- MIC [6, 12]: 0.039 µg/mL (≈ 0.0316 µM)

SMILES: C/C=C1/NC(=O)[C@H]([C@H](C)O)NC(=O)[C@H](CCN)NC(=O)[C@H](CCCCN)NC(=O)[C@H](CC(=O)O)NC(=O)[C@@H](CCN)NC(=O)[C@@H](NC(=O)CC(O)C(O)CCCCCCCCCCC)COC(=O)[C@H]([C@H](O)CCl)NC(=O)[C@H]([C@H](O)C(=O)O)NC1=O (stereo not given in full)
- MIC [1, 8]: 2.5 µg/mL (≈ 2.02 µM)
- MIC [2, 9]: > 20 µg/mL
- MIC [3, 10]: 1.25 µg/mL (≈ 1.01 µM)

SMILES: C/C=C1/NC(=O)[C@H]([C@H](C)O)NC(=O)[C@H](CCN)NC(=O)[C@H](CCCCN)NC(=O)[C@H](CC(=O)O)NC(=O)[C@@H](CCN)NC(=O)[C@@H](NC(=O)CC(O)C(O)CCCCCCCCCC)COC(=O)[C@H]([C@H](O)CCl)NC(=O)[C@H]([C@H](O)C(=O)O)NC1=O (stereo not given in full)
- ED50 [7]: 7.1 mg/kg
- MIC [1, 8]: 0.625 µg/mL (≈ 0.511 µM)
- MIC [2, 9]: 10 µg/mL (≈ 8.17 µM)
- MIC [3, 10]: 0.078 µg/mL (≈ 0.0637 µM)
